Experimental data taken from ChEMBL document CHEMBL3525987, “Assessment of exposure of metabolites in preclinical species and humans at steady state from the single-dose radiolabeled absorption, distribution, metabolism, and excretion studies: a case study” (Drug Metab Dispos, 2012).

Legend:
[1] = Half life in human plasma at 100 mg, po administered as single dose by LC-MS/MS analysis; format: ADME, organism-based; set-up: dosed compound name [14C]lixivaptan
In short: (§1)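 Single oral 100 mg [14C]drug to healthy male volunteers; plasma at 0.25-144 h. Parent by validated LC-MS/MS, total radioactivity by LSC as ng-equiv/ml; Tmax from observed data; t1/2 = 0.693/kel from log-linear terminal regression.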

[2] = AUC(0 to t) in human plasma at 100 mg, po administered as single dose by LC-MS/MS analysis; format: ADME, organism-based; set-up: dosed compound name [14C]lixivaptan
In short: (§2)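 Fasted healthy males took one oral 100 mg (200 µCi) [14C]lixivaptan dose. Plasma was drawn from predose to 144 h. Total radioactivity was measured by LSC and converted to ng-equiv/ml via the dose specific activity; lixivaptan by validated LC-MS/MS. Noncompartmental analysis: Cmax observed; kel by log-linear regression; AUC0-t by linear trapezoid; extrapolation as Cest/kel.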

[3] = Tmax in male Sprague-Dawley rat plasma at 10 mg/kg, po administered as single dose via gavage by LC-MS/MS analysis; format: ADME, organism-based; set-up: dose 10 mg/kg, dosed compound name [14C]lixivaptan, route oral
In short: (§3)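 Jugular-vein cannulated SD rats (5/gender) given gavage [14C]drug 10 mg/kg in pluronic F68/water; K2EDTA blood 0.25-168 h with donor blood replacement. Parent by validated LC-MS/MS, radioactivity by LSC; Tmax observed; t1/2 = 0.693/kel by terminal log-linear regression.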

[4] = Half life in male Sprague-Dawley rat plasma at 10 mg/kg, po administered as single dose via gavage by LC-MS/MS analysis; format: ADME, organism-based; set-up: dose 10 mg/kg, dosed compound name [14C]lixivaptan, route oral; in short: as §3
[5] = AUC(0 to infinity) in male Sprague-Dawley rat plasma at 10 mg/kg, po administered as single dose via gavage by LC-MS/MS analysis; format: ADME, organism-based; set-up: time infinity, dose 10 mg/kg, dosed compound name [14C]lixivaptan, route oral
In short: (§4)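 Jugular-cannulated Sprague-Dawley rats (5/gender) were fasted 18 h and gavaged once with 10 mg/kg [14C]lixivaptan suspended in water/pluronic F68. K2EDTA blood was taken at 0.25–168 h, with donor blood replaced from 1 h on. Total radioactivity was read by LSC (ng-equiv/ml) and parent by validated LC-MS/MS. Noncompartmental Cmax, log-linear kel and trapezoidal AUC followed.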

[6] = Cmax in female Sprague-Dawley rat plasma at 10 mg/kg, po administered as single dose; format: ADME, organism-based; set-up: dose 10 mg/kg, dosed compound name [14C]lixivaptan, route oral; in short: as §4
[7] = Half life in female Sprague-Dawley rat plasma at 10 mg/kg, po administered as single dose via gavage by LC-MS/MS analysis; format: ADME, organism-based; set-up: dose 10 mg/kg, dosed compound name [14C]lixivaptan, route oral; in short: as §3
[8] = AUC(0 to t) in female Sprague-Dawley rat plasma at 10 mg/kg, po administered as single dose via gavage by LC-MS/MS analysis; format: ADME, organism-based; set-up: dose 10 mg/kg, dosed compound name [14C]lixivaptan, route oral; in short: as §4
[9] = Half life in male beagle dog plasma at 10 mg/kg, po administered as single dose by LC-MS/MS analysis; format: ADME, organism-based, Canis lupus familiaris; set-up: dose 10 mg/kg, dosed compound name [14C]lixivaptan, route oral
In short: (§5)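 Male beagles given 10 mg/kg [14C]drug oral suspension; jugular K2EDTA blood at 0.25-168 h. Parent by validated LC-MS/MS, total radioactivity by LSC; Tmax observed; t1/2 = 0.693/kel from terminal log-linear regression.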

[10] = AUC(0 to t) in male beagle dog plasma at 10 mg/kg, po administered as single dose by LC-MS/MS analysis; format: ADME, organism-based, Canis lupus familiaris; set-up: dose 10 mg/kg, dosed compound name [14C]lixivaptan, route oral
In short: (§6)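 Four male beagles were fasted 18 h and gavaged once with 10 mg/kg (2 ml/kg) [14C]lixivaptan as a 5.0 mg/ml water/pluronic F68 suspension. Jugular K2EDTA blood was sampled from 0.25 to 168 h. Plasma total radioactivity was counted by LSC as ng-equiv/ml and lixivaptan by validated LC-MS/MS. Noncompartmental Cmax, t1/2 and trapezoidal AUC were derived.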

[11] = AUC(0 to infinity) in male beagle dog plasma at 10 mg/kg, po administered as single dose by LC-MS/MS analysis; format: ADME, organism-based, Canis lupus familiaris; set-up: time infinity, dose 10 mg/kg, dosed compound name [14C]lixivaptan, route oral; in short: as §6
[12] = Cmax in human plasma at 100 mg, po administered as single dose by LC-MS/MS analysis; format: ADME, organism-based; set-up: dose 100 mg, route oral, dosed compound name [14C]lixivaptan; in short: as §2
Homo sapiens = assay: Drug concentration at steady state in human at 100 mg, po qd for 7 days by LC/MS/MS analysis; format: ADME, organism-based; set-up: dosed compound name Lixivaptan; details: in vivo, 168 h
In short: (§7)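 Phase 1 human study with lixivaptan 100 mg orally once daily and blood taken on the final day. Parent and two abundant metabolites were quantified in plasma with a validated LC-MS/MS assay.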

[13] = AUC at steady state in human at 100 mg, po qd for 7 days by LC/MS/MS analysis; format: ADME, organism-based; set-up: dosed compound name Lixivaptan; details: plasma; in short: as §7
[14] = Tmax in human plasma at 100 mg, po administered as single dose by LC-MS/MS analysis; format: ADME, organism-based; set-up: dosed compound name [14C]lixivaptan; in short: as §1
[15] = AUC(0 to infinity) in human plasma at 100 mg, po administered as single dose by LC-MS/MS analysis; format: ADME, organism-based; set-up: dose 100 mg, route oral, time infinity, dosed compound name [14C]lixivaptan; in short: as §2
[16] = Cmax in male Sprague-Dawley rat plasma at 10 mg/kg, po administered as single dose via gavage by LC-MS/MS analysis; format: ADME, organism-based; set-up: dose 10 mg/kg, dosed compound name [14C]lixivaptan, route oral; in short: as §4
[17] = AUC(0 to t) in male Sprague-Dawley rat plasma at 10 mg/kg, po administered as single dose via gavage by LC-MS/MS analysis; format: ADME, organism-based; set-up: dose 10 mg/kg, dosed compound name [14C]lixivaptan, route oral; in short: as §4
[18] = Tmax in female Sprague-Dawley rat plasma at 10 mg/kg, po administered as single dose via gavage by LC-MS/MS analysis; format: ADME, organism-based; set-up: dose 10 mg/kg, dosed compound name [14C]lixivaptan, route oral; in short: as §3
[19] = AUC(0 to infinity) in female Sprague-Dawley rat plasma at 10 mg/kg, po administered as single dose via gavage by LC-MS/MS analysis; format: ADME, organism-based; set-up: time infinity, dose 10 mg/kg, dosed compound name [14C]lixivaptan, route oral; in short: as §4
[20] = Tmax in male beagle dog plasma at 10 mg/kg, po administered as single dose by LC-MS/MS analysis; format: ADME, organism-based, Canis lupus familiaris; set-up: dose 10 mg/kg, dosed compound name [14C]lixivaptan, route oral; in short: as §5
[21] = Cmax in male beagle dog plasma at 10 mg/kg, po administered as single dose by LC-MS/MS analysis; format: ADME, organism-based, Canis lupus familiaris; set-up: dose 10 mg/kg, dosed compound name [14C]lixivaptan, route oral; in short: as §6

half-life [1]: 9.77 h
AUC(0-t) [2]: 1540 ng·h/mL
Tmax [3]: 0.8 h
half-life [4]: 1.3 h
AUC(0-inf) [5]: 219 ng·h/mL
Cmax [6]: 338 ng/mL
half-life [7]: 4.2 h
AUC(0-t) [8]: 1530 ng·h/mL
half-life [9]: 8.8 h
AUC(0-t) [10]: 4700 ng·h/mL
AUC(0-inf) [11]: 4870 ng·h/mL
Cmax [12]: 437 ng/mL
Css (Homo sapiens): 514 ng/mL
AUC at 168 h [13]: 2960 ng·h/mL
Tmax [14]: 0.7 h
AUC(0-inf) [15]: 1570 ng·h/mL
Cmax [16]: 91 ng/mL
AUC(0-t) [17]: 140 ng·h/mL
Tmax [18]: 0.8 h
AUC(0-inf) [19]: 1890 ng·h/mL
Tmax [20]: 0.8 h
Cmax [21]: 759 ng/mL
SMILES: Cc1ccc(F)cc1C(=O)Nc1ccc(C(=O)N2Cc3cccn3Cc3ccccc32)c(Cl)c1 [LIXIVAPTAN]
